Data on 14 molecules can be found in ChEMBL document CHEMBL1124321, “Design of potent linear alpha-melanotropin 4-10 analogues modified in positions 5 and 10” (J Med Chem, 1989).

One assay concerns lizard. Nature of the assay: In vitro potency in lizard (Anolis carolinensis) skin bioassay relative to alpha-MSH. The assay is classed as functional. In short, it runs like this:
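Isolated skins incubated in vitro with peptide across the full log dose-response range. Darkening from melanosome dispersion into melanophore dendrites is read as surface reflectance on a reflectometer and expressed as percent response versus the time-zero value. Each point is a mean ± SE of 6 or more skins. Potency is taken from the dose-response curves relative to α-MSH.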

Assay [1] concerns Melanocyte-stimulating hormone receptor (Rana pipiens). Briefly: In vitro potency in frog (Rana pipiens) skin assay relative to alpha-MSH.

Non-standard residues stand in square brackets, D forms with d. Residues, ends and D or L forms follow the SMILES beside them. Nle = CCCC[C@H](N)C(=O)O

`CCCC[C@H](NC(=O)[C@H](CO)NC(=O)[C@H](Cc1ccc(O)cc1)NC(=O)[C@H](CO)NC(C)=O)C(=O)N[C@@H](CCC(=O)O)C(=O)N[C@@H](Cc1c[nH]cn1)C(=O)N[C@H](Cc1ccccc1)C(=O)N[C@@H](CCCN=C(N)N)C(=O)N[C@@H](Cc1c[nH]c2ccccc12)C(=O)N[C@@H](CCCCN)C(=O)NCC(=O)N1CCC[C@H]1C(=O)N[C@H](C(N)=O)C(C)C` (Ac-SYS[Nle]EH[dF]RWKGPV-NH2): the Activity with lizard stood at 8; in assay [1], 6.

Regarding `CCCC[C@H](NC(C)=O)C(=O)N[C@@H](CCC(=O)O)C(=O)N[C@@H](Cc1c[nH]cn1)C(=O)N[C@H](Cc1ccccc1)C(=O)N[C@@H](CCCN=C(N)N)C(=O)N[C@@H](Cc1c[nH]c2ccccc12)C(=O)N[C@@H](CCN)C(N)=O`, the Activity in the assay with lizard was 10; in assay [1] it was 0.9.

Regarding `CCCC[C@H](NC(C)=O)C(=O)N[C@@H](CC(=O)O)C(=O)N[C@@H](Cc1c[nH]cn1)C(=O)N[C@@H](Cc1ccccc1)C(=O)N[C@@H](CCCN=C(N)N)C(=O)N[C@@H](Cc1c[nH]c2ccccc12)C(=O)N[C@@H](CCCCN)C(N)=O`, the Activity in the assay on lizard was determined as 0.08.

On to `CCCC[C@H](NC(C)=O)C(=O)N[C@@H](CC(=O)O)C(=O)N[C@@H](Cc1c[nH]cn1)C(=O)N[C@H](Cc1ccccc1)C(=O)N[C@@H](CCCN=C(N)N)C(=O)N[C@@H](Cc1c[nH]c2ccccc12)C(=O)NCC(N)=O`, for which the Activity is 8 with lizard and 0.1 in assay [1].

For `CCCC[C@H](NC(C)=O)C(=O)N[C@@H](CC(=O)O)C(=O)N[C@@H](Cc1c[nH]cn1)C(=O)N[C@H](Cc1ccccc1)C(=O)N[C@@H](CCCN=C(N)N)C(=O)N[C@@H](Cc1c[nH]c2ccccc12)C(=O)N[C@@H](CCCCN)C(N)=O`, in the assay with lizard, the Activity was found to be 8.

For the molecule `CCCC[C@H](NC(=O)[C@H](CO)NC(=O)[C@H](Cc1ccc(O)cc1)NC(=O)[C@H](CO)NC(C)=O)C(=O)N[C@@H](CC(=O)O)C(=O)N[C@@H](Cc1c[nH]cn1)C(=O)N[C@H](Cc1ccccc1)C(=O)N[C@@H](CCCN=C(N)N)C(=O)N[C@@H](Cc1c[nH]c2ccccc12)C(=O)N[C@@H](CCCCN)C(=O)NCC(=O)N1CCC[C@H]1C(=O)N[C@H](C(N)=O)C(C)C` (Ac-SYS[Nle]DH[dF]RWKGPV-NH2), the Activity was 8 in the assay with lizard and 9 in assay [1].

With `CCCC[C@H](NC(C)=O)C(=O)N[C@@H](CCC(=O)O)C(=O)N[C@@H](Cc1c[nH]cn1)C(=O)N[C@H](Cc1ccccc1)C(=O)N[C@@H](CCCN=C(N)N)C(=O)N[C@@H](Cc1c[nH]c2ccccc12)C(=O)N[C@@H](CCCCN)C(N)=O`, the Activity with lizard amounted to 8; in assay [1] it was 0.2.

For `CCCC[C@H](NC(C)=O)C(=O)N[C@@H](CC(=O)O)C(=O)N[C@@H](Cc1c[nH]cn1)C(=O)N[C@H](Cc1ccccc1)C(=O)N[C@@H](CCCN=C(N)N)C(=O)N[C@@H](Cc1c[nH]c2ccccc12)C(=O)N[C@@H](CCCCN)C(=O)NCC(=O)N1CCC[C@H]1C(=O)N[C@H](C(N)=O)C(C)C` (Ac-[Nle]DH[dF]RWKGPV-NH2), the Activity in the assay on lizard came out at 10; in assay [1], 1.

On to `CCCC[C@H](NC(C)=O)C(=O)N[C@@H](CC(=O)O)C(=O)N[C@@H](Cc1c[nH]cn1)C(=O)N[C@H](Cc1ccccc1)C(=O)N[C@@H](CCCN=C(N)N)C(=O)N[C@@H](Cc1c[nH]c2ccccc12)C(=O)N[C@@H](CN)C(N)=O`, for which the results for the Activity (with lizard; in assay [1]) were 8 and 0.2, respectively.

With `CCCC[C@H](NC(C)=O)C(=O)N[C@@H](CC(=O)O)C(=O)N[C@@H](Cc1c[nH]cn1)C(=O)N[C@H](Cc1ccccc1)C(=O)N[C@@H](CCCN=C(N)N)C(=O)N[C@@H](Cc1c[nH]c2ccccc12)C(=O)N[C@@H](CCN)C(N)=O`, the figures for the Activity (in the assay with lizard; in assay [1]) were 50 and 0.9, respectively.

As for `CCCC[C@H](NC(C)=O)C(=O)N[C@@H](CC(=O)O)C(=O)N[C@@H](Cc1c[nH]cn1)C(=O)N[C@H](Cc1ccccc1)C(=O)N[C@@H](CCCN=C(N)N)C(=O)N[C@@H](Cc1c[nH]c2ccccc12)C(=O)N[C@@H](CCCN)C(N)=O`, the Activity in the assay with lizard came to 10; in assay [1] it was 0.9.

Take `CCCC[C@H](NC(C)=O)C(=O)N[C@@H](CCC(=O)O)C(=O)N[C@@H](Cc1c[nH]cn1)C(=O)N[C@H](Cc1ccccc1)C(=O)N[C@@H](CCCN=C(N)N)C(=O)N[C@@H](Cc1c[nH]c2ccccc12)C(=O)N[C@@H](CCCCN)C(=O)NCC(=O)N1CCC[C@H]1C(=O)N[C@H](C(N)=O)C(C)C` (Ac-[Nle]EH[dF]RWKGPV-NH2): the Activity with lizard was found to be 8; in assay [1] it was 0.8.

As for `CCCC[C@H](NC(C)=O)C(=O)N[C@@H](CCC(=O)O)C(=O)N[C@@H](Cc1c[nH]cn1)C(=O)N[C@H](Cc1ccccc1)C(=O)N[C@@H](CCCN=C(N)N)C(=O)N[C@@H](Cc1c[nH]c2ccccc12)C(=O)N[C@@H](CCCN)C(N)=O`, the Activity in the assay on lizard is 8; in assay [1] it was 0.6.

With `CCCC[C@H](NC(C)=O)C(=O)N[C@@H](CCC(=O)O)C(=O)N[C@@H](Cc1c[nH]cn1)C(=O)N[C@@H](Cc1ccccc1)C(=O)N[C@@H](CCCN=C(N)N)C(=O)N[C@@H](Cc1c[nH]c2ccccc12)C(=O)N[C@@H](CCCCN)C(N)=O`, the results for the Activity (with lizard; in assay [1]) were 0.08 and 0.001, respectively.
